Data reported in ChEMBL document CHEMBL4145583, “Neuroprotective Compound from an Endophytic Fungus, Colletotrichum sp. JS-0367” (J Nat Prod, 2018).
Active and inactive are the calls of the source. The calls are words filed in the database; no cut-off is given here.

What was measured:
[1] = biological target: MAP kinase p38 (Mus musculus) (UniProt P47811+O08911+Q9WUI1+Q9Z1B7); assay: Inhibition of glutamate-induced p38 phosphorylation in mouse HT22 cells at 50 to 100 uM after 8 hrs by Western blot analysis; assay type: cell-based
Summary of the method: (§1)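 Mouse hippocampal HT22 cells were grown in DMEM with 10% FBS and penicillin/streptomycin at 37 °C in 5% CO2. Cells were exposed to 5 mM glutamate plus 50 or 100 μM compound for 8 h, then lysed in RIPA buffer with protease inhibitors. Lysates were run on SDS-PAGE and transferred to PVDF. Membranes were blocked in 5% milk and probed for 1 h with p-/total ERK1/2, JNK, p38 and GAPDH antibodies. Chemiluminescent bands were quantified as fold of control; mean ± SEM.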

HT-22 [2] = assay: Inhibition of glutamate-induced intracellular ROS generation in mouse HT22 cells at 50 to 100 uM after 8 hrs by DCF-DA probe based fluorescence microscopic analysis; assay type: functional, cell-based
Summary of the method: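 HT22 cells were seeded at 1 × 10^4 per well in DMEM/10% FBS at 37 °C, 5% CO2. They were exposed to 5 mM glutamate with or without compound for 8 h, loaded with 10 μM DCF-DA for 30 min and washed three times with PBS. DCF fluorescence was read at ex 495/em 517 nm on a plate reader and expressed against control; images were taken by fluorescence microscopy. Mean ± SEM.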

HT-22 [3] = assay: Neuroprotective activity against glutamate-induced neuronal cell death in mouse HT22 cells assessed as increase in cell viability at 50 to 100 uM after 24 hrs by microscopy; assay type: functional, cell-based
[4] = biological target: Mitogen-activated protein kinase 1 and 3 (ERK2 and ERK1) (Mus musculus) (UniProt P63085+Q63844); assay: Inhibition of glutamate-induced ERK1/2 phosphorylation in mouse HT22 cells at 50 to 100 uM after 8 hrs by Western blot analysis; assay type: cell-based; summary of the method: as §1
HT-22 [5] = assay: Inhibition of glutamate-induced intracellular calcium level in mouse HT22 cells at 50 uM after 8 hrs by Flu-4 AM probe based fluorescence microscopic analysis relative to control; assay type: functional
Summary of the method: (§2)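 HT22 mouse hippocampal cells (DMEM, 10% FBS, penicillin/streptomycin, 37 °C, 5% CO2) were seeded at 5 × 10^4 cells/well and co-treated with 5 mM glutamate and the test agent for 8 h. They were then loaded with 2 μM Fluo-4 AM and rinsed with phenol-red-free medium. Fluorescence images were quantified as fold change versus untreated control cells (mean ± SEM).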

Mus musculus = species on record: Mus musculus; assay: Inhibition of glutamate-induced JNK phosphorylation in mouse HT22 cells at 50 to 100 uM after 8 hrs by Western blot analysis; assay type: cell-based; summary of the method: as §1
[6] = Antioxidant activity assessed as DPPH radical scavenging activity; assay type: functional
HT-22 [7] = assay: Neuroprotective activity against glutamate-induced apoptotic cell death in mouse HT22 cells at 50 to 100 uM after 10 hrs by Alexa fluor-488 annexin V/PI staining based cytometric analysis; assay type: functional
Summary of the method: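 HT22 cells were seeded at 2 × 10^5 per well and treated with 5 mM glutamate and 50 or 100 μM compound for 10 h. Cells were harvested, washed in PBS, and equal numbers were labelled with Alexa Fluor 488 annexin V in binding buffer for 20 min, then with propidium iodide. Cells were counted by image-based cytometry as % annexin V-positive; mean ± SEM.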

[8] = Antioxidant activity assessed as DPPH radical scavenging activity at 100 uM; assay type: functional
HT-22 [9] = assay: Neuroprotective activity against glutamate-induced neuronal cell death in mouse HT22 cells assessed as increase in cell viability after 24 hrs by Ez-CyTox reagent based assay; assay type: functional
Summary of the method: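 HT22 cells (DMEM/10% FBS, 37 °C, 5% CO2) were plated at 1 × 10^4 per well and left to adhere for 24 h. Glutamate (5 mM final) was added together with compounds for 24 h. EZ-Cytox reagent was applied for 30 min and absorbance read at 450 nm. Viability is given as % of untreated live control; mean ± SEM.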

HT-22 [10] = assay: Inhibition of glutamate-induced intracellular calcium level in mouse HT22 cells at 100 uM after 8 hrs by Flu-4 AM probe based fluorescence microscopic analysis relative to control; assay type: functional; summary of the method: as §2

Chain of Mitogen-activated protein kinase 1 and 3 (ERK2 and ERK1) (Mus musculus) (P63085 whole entry, looked up): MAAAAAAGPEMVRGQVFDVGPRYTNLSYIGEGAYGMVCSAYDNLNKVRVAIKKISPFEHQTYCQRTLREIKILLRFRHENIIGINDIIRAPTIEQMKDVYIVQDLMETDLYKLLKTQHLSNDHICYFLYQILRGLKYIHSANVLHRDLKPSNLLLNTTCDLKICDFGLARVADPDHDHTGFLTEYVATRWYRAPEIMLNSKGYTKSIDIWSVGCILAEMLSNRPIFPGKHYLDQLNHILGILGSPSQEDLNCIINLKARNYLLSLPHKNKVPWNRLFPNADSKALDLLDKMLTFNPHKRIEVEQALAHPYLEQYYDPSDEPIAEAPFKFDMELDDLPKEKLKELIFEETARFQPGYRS
Chain of Mitogen-activated protein kinase 1 and 3 (ERK2 and ERK1) (Mus musculus) (Q63844 whole entry, looked up): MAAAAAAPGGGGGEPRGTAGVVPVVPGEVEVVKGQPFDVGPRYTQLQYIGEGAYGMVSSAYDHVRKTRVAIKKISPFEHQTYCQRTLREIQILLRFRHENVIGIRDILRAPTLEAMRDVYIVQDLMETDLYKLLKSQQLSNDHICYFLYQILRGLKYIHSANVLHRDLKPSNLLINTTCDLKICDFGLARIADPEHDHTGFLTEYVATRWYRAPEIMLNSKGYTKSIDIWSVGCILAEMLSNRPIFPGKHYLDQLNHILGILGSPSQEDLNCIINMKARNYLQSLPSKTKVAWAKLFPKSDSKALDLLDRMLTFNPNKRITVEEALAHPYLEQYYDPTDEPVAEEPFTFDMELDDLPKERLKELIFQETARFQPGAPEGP

**Q.** Which inhibition [1] does the source give for `COc1cc(C)cc2c1C(=O)c1c(cc(O)c(O)c1O)C2=O` here?
**A.** Active

**Q.** And the inhibition (HT-22 [2])?
**A.** Active

**Q.** And the Activity (HT-22 [3])?
**A.** Active

**Q.** And the inhibition [4]?
**A.** Active

**Q.** And the “fold change (FC)” value (HT-22 [5])?
**A.** 1.4

**Q.** And the inhibition (Mus musculus)?
**A.** Active

**Q.** And the Activity [6]?
**A.** Dose-dependent effect

**Q.** And the IC50 [6]?
**A.** 42.2 µM

**Q.** And the Activity (HT-22 [7])?
**A.** Active

**Q.** What about the Activity [8] of the same compound?
**A.** 70%

**Q.** What about the Activity (HT-22 [9]) of the same compound?
**A.** Dose-dependent effect

**Q.** What about the “fold change (FC)” value (HT-22 [10]) of the same compound?
**A.** 0.98
